Results from different studies.
Compare with care: the assays were run in different laboratories.
Target: Mitogen-activated protein kinase kinase kinase kinase 2 (MAP4K2, Homo sapiens, UniProt Q12851)
One construct used (Q12851 1-820): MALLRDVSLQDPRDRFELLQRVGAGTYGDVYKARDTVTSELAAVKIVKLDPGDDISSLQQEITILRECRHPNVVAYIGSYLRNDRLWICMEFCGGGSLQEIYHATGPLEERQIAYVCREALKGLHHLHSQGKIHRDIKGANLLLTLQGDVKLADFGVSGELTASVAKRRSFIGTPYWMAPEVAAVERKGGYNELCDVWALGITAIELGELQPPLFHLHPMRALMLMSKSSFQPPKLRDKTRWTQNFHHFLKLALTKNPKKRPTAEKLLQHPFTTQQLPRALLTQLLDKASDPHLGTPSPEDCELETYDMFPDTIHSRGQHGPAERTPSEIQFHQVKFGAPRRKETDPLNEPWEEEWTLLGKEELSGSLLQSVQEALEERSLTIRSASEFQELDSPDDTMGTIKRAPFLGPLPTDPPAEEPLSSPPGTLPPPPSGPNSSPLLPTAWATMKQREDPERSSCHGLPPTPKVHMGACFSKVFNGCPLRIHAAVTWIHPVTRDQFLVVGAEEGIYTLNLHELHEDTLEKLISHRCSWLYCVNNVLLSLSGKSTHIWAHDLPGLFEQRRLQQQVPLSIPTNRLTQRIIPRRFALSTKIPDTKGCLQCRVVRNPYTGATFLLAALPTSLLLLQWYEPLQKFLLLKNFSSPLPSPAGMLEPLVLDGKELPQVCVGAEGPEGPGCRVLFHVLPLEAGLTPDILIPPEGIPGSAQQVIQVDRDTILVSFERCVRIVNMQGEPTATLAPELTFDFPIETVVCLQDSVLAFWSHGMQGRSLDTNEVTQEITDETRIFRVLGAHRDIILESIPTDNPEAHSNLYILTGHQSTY

| Compound | read-out | mode | technique | tested at | measurement | result |
| --- | --- | --- | --- | --- | --- | --- |
| Cc1ccc(Nc2nccc(N(C)c3ccc4c(C)n(C)nc4c3)n2)cc1S(N)(=O)=O | enzyme activity | inhibitor | – | 0.3 µM | inhibition | 16% |
| Cc1nc(N2CC[C@@H](O)C2)ncc1-c1cc(C(F)(F)F)cc2[nH]ncc12 | binding | – | competition with immobilised ligand | 1 µM | remaining binding | 76% |
| Cc1cc(NC(=O)c2cccc3cc(-c4cccc5[nH]nc(N)c45)ccc23)ccc1F | enzyme activity | inhibitor | – | 0.1 µM | activity vs control | 88% |
| CNC(=O)c1cc(Oc2ccc(NC(=O)Nc3ccc(Cl)c(C(F)(F)F)c3)cc2)ccn1 | enzyme activity | inhibitor | – | 10 µM | inhibition | 46% |
| FC(F)c1nc2ccccc2n1-c1nc(N2CCOCC2)nc(N2CCOCC2)n1 | enzyme activity | inhibitor | – | 10 µM | remaining activity | 104% |
| CCN(CC)c1ccc(C2=NNC(=O)CC2C)cc1[N+](=O)[O-] (centres unmarked) | enzyme activity | inhibitor | – | 10 µM | remaining activity | 97% |
| CSc1cccnc1N1CCN(Cc2nc3ccccc3[nH]2)CC1 | cell-free assay | – | competition with immobilised ligand | 1 µM | remaining binding | 100% |
| COc1cc2ncnc(Nc3ccc(Oc4ccccc4)c(C)c3C)c2cc1OC | enzyme activity | inhibitor | – | 1 µM | inhibition | 0% |
| N#CCCc1ccc2c(c1)-c1[nH]c3ccc([N+](=O)[O-])cc3c1CC(=O)N2 | cell-free assay | – | – | 0.5 µM | remaining signal | 14% |
| CC(C)(O)[C@H]1CC[C@H](Nc2ccc3ncc(-c4cccc(C(F)(F)F)c4)n3n2)CC1 | enzyme activity | inhibitor | – | 1 µM | remaining activity | 94.6% |
| C[C@@H](c1cccc(C#N)c1)n1cc(Cl)cc(C(N)=O)c1=N | cell-free assay | – | competition with immobilised ligand | 1 µM | remaining binding | 90% |
| COc1cc(/C=C/C(=O)CC(=O)/C=C/c2ccc(O)c(OC)c2)ccc1O | enzyme activity | inhibitor | – | 1 µM | activity vs control | 103% |
| COc1cc(Nc2cnc(C#N)c(O[C@H](C)CN(C)C)n2)ncc1-c1cnn(C)c1 | enzyme activity | inhibitor | radiometric | 1 µM | remaining activity | 102% |
| CCN(CC)CCNC(=O)c1c(C)[nH]c(/C=C2\C(=O)Nc3ccc(F)cc32)c1C | enzyme activity | inhibitor | – | 10 µM | inhibition | 92% |
| Cc1c(NC(=O)c2cc(C(N)=O)nc3cc(F)ccc23)c(C(F)(F)F)nn1Cc1ccc(C#N)cc1 | cell-free assay | – | competition with immobilised ligand | 1 µM | remaining binding | 88% |
| O=C(Nc1cnn(-c2csc(C(=O)NC3COC3)c2)c1)Nc1c(F)cccc1Cl | enzyme activity | inhibitor | – | 5 µM | remaining activity | 95.3% |
| Nc1ncnc2occ(-c3ccc(NC(=O)Nc4cc(C(F)(F)F)ccc4F)cc3)c12 | cell-free assay | inhibitor | – | 20 µM | remaining signal | 0% |
| CC(C)(O)c1cncc(-c2nc3ccc(F)cc3n2C2CC2)c1 | cell-free assay | – | competition with immobilised ligand | 1 µM | remaining binding | 98% |
| Oc1cccc(-c2nc(N3CCOCC3)c3oc4ncccc4c3n2)c1 | enzyme activity | inhibitor | – | 10 µM | remaining activity | 91% |
| CN1CC(Oc2cnc(C#N)cc2-c2ccn3nc(NC(=O)C4CC4)cc3c2)C1 | enzyme activity | inhibitor | – | 1 µM | inhibition | 2% |
| O=C1Nc2ccc(Cl)cc2C1=Cc1cc(Cl)c(O)c(Cl)c1 | cell-free assay | – | – | 0.5 µM | remaining signal | 62.6% |
| O=C1NC(c2ccccn2)Sc2ccccc21 (centres unmarked) | cell-free assay | – | competition with immobilised ligand | 1 µM | remaining binding | 83% |
| CC/C(=N\NC(=O)NCc1cccc(O)c1)c1ccc(O)c(C)c1O | enzyme activity | inhibitor | – | 0.1 µM | inhibition | 1.4% |
| Cc1cc(NC(=O)c2cccc(S(F)(F)(F)(F)F)c2)cc(-n2ccn3nc(-c4cccnc4)cc23)c1 | cell-free assay | – | competition with immobilised ligand | 1 µM | remaining binding | 100% |
| CC(C)(C)c1nc(-c2cccc(NS(=O)(=O)c3c(F)cccc3F)c2F)c(-c2ccnc(N)n2)s1 | enzyme activity | inhibitor | radiometric | 1 µM | remaining activity | 115% |
| FC(F)(F)Oc1cccc(-c2cnc3ccc(-c4ccncc4)nn23)c1 | enzyme activity | inhibitor | radiometric | 5 µM | activity vs control | 33% |
